≈ marks a conversion by molar mass, not a printed value. Each block holds one molecule with its values, some of them ahead of it. Calls of active or inactive are those of the source. The rule behind the calls is not given here.
What was measured:
[1] = Solubility in MeOH solution; format: physicochemical
[2] = tested on: MV4-11; assay: Cytotoxicity against human MV4-11 cells incubated for 72 hrs by MTT assay; format: functional, cell-based; settings: MV4-11, 72 h
Summary of the method: (§1)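 Leukemia cells were grown with 10% FBS at 37 °C in 5% CO₂; MV4-11 was kept in IMDM. Cells were seeded at 1–4 × 10⁴ per well, and an equal volume of medium containing increasing inhibitor concentrations was added. MTT was added for 2–4 h, formazan was dissolved in DMSO, and OD was read at 570 nm to derive IC50.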

[3] = Solubility in EtOH solution; format: physicochemical
[4] = Solubility in water; format: physicochemical
[5] = Solubility in PBS solution; format: physicochemical
[6] = Solubility in SPSS; format: physicochemical
[7] = AUC (0 to 24 hrs) in Sprague-Dawley rat at 30 mg/kg, po after 15 mins to 24 hrs by HPLC method; format: ADME, organism-based; set-up: dose 30 mg/kg, time < 24 hr, route oral; settings: in vivo
Summary of the method: (§2)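 Sprague–Dawley rats (n = 3) fasted overnight, then given a single 30 mg/kg oral gavage dose in 25% PEG400, 5% DMSO and 70% distilled water. Heparinized blood was drawn at 15 min, 30 min, 1, 2, 4, 6, 12 and 24 h, and plasma was separated by centrifugation. Plasma levels were measured by liquid–liquid extraction and HPLC.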

[8] = Cmax in Sprague-Dawley rat at 30 mg/kg, po after 15 mins to 24 hrs by HPLC method; format: ADME, organism-based; set-up: dose 30 mg/kg, route oral; settings: in vivo; summary of the method: as §2
[9] = Apparent half life in Sprague-Dawley rat at 30 mg/kg, po after 15 mins to 24 hrs by HPLC method; format: ADME, organism-based; settings: in vivo, read-out: t1/2(app) (converted); summary of the method: as §2
[10] = tested on: Rattus norvegicus; assay: Volume of distribution at steady state in Sprague-Dawley rat at 30 mg/kg, po after 15 mins to 24 hrs by HPLC method; format: ADME, organism-based; settings: in vivo; summary of the method: as §2
[11] = Clearance in Sprague-Dawley rat at 30 mg/kg, po after 15 mins to 24 hrs by HPLC method; format: ADME, organism-based; settings: in vivo; summary of the method: as §2
[12] = tested on: MV4-11; assay: Growth inhibition of FLT3-ITD bearing human MV4-11 cells incubated for 72 hrs by MTT assay; format: functional, cell-based; settings: MV4-11, 72 h; summary of the method: as §1
[13] = tested on: K562; assay: Growth inhibition of human K562 cells incubated for 72 hrs by MTT assay; format: functional, cell-based; settings: K562, 72 h; summary of the method: as §1
[14] = tested on: U-937; assay: Growth inhibition of human U937 cells incubated for 72 hrs by MTT assay; format: functional, cell-based; settings: U-937, 72 h; summary of the method: as §1
[15] = tested on: THP-1; assay: Growth inhibition of human THP1 cells incubated for 72 hrs by MTT assay; format: functional, cell-based; settings: THP-1, 72 h; summary of the method: as §1
[16] = tested on: Jurkat; assay: Growth inhibition of human Jurkat cells incubated for 72 hrs by MTT assay; format: functional, cell-based; summary of the method: as §1
[17] = tested on: A549; assay: Growth inhibition of human A549 cells incubated for 72 hrs by MTT assay; format: functional, cell-based; settings: A549, 72 h
Summary of the method: (§3)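 Non-leukemia lines were grown in RPMI 1640 or DMEM with 10% FBS at 37 °C in 5% CO₂. Cells were seeded at 2–5 × 10³ per well and incubated 24 h, then treated with diluted inhibitors for 72 h. MTT was added for 2–4 h, formazan was dissolved in DMSO, and OD was read at 570 nm to derive IC50.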

[18] = tested on: MCF7; assay: Growth inhibition of human MCF7 cells incubated for 72 hrs by MTT assay; format: functional, cell-based; settings: MCF7, 72 h; summary of the method: as §3
[19] = Growth inhibition of human PANC1 cells incubated for 72 hrs by MTT assay; format: functional, cell-based; settings: PANC-1, 72 h; summary of the method: as §3
[20] = tested on: U-251; assay: Growth inhibition of human U251 cells incubated for 72 hrs by MTT assay; format: functional, cell-based; settings: U-251, 72 h; summary of the method: as §3
[21] = tested on: HepG2; assay: Growth inhibition of human HepG2 cells incubated for 72 hrs by MTT assay; format: functional, cell-based; settings: HepG2, 72 h; summary of the method: as §3
[22] = Growth inhibition of human A875 cells incubated for 72 hrs by MTT assay; format: functional, cell-based; settings: A875, 72 h; summary of the method: as §3
[23] = tested on: HCT-116; assay: Growth inhibition of human HCT116 cells incubated for 72 hrs by MTT assay; format: functional, cell-based; settings: HCT-116, 72 h; summary of the method: as §3
[24] = tested on: MV4-11; assay: Effect on FLT3 protein expression in human MV4-11 cells at 1 to 100 nM incubated for 2 hrs by Western blotting method; format: cell-based; settings: mv4-11, 2 h, 0.1 µM
Summary of the method: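 MV4-11 cells were treated with increasing concentrations for 2 h at 37 °C, washed in ice-cold PBS and lysed in RIPA buffer with 1% protease cocktail. Lysates were cleared at 13,000 rpm for 15 min at 4 °C, run on 5–10% polyacrylamide gels and transferred to PVDF. Blots were probed with anti-FLT3, anti-p-FLT3 and anti-β-actin, then an HRP secondary antibody.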

[25] = tested on: MV4-11; assay: Induction of apoptosis in human MV4-11 cells incubated for 48 hrs by Annexin V-FITC labeling based flow cytometry; format: functional, cell-based
[26] = tested on: MV4-11; assay: Induction of apoptosis in human MV4-11 cells assessed as viable cells at 1 nM incubated for 48 hrs by Annexin V-FITC labeling based flow cytometry (reference value: 86.1%); format: functional; settings: MV4-11, 48 h, read-out: Activity
[27] = tested on: MV4-11; assay: Induction of apoptosis in human MV4-11 cells assessed as early apoptotic cells level at 1 nM incubated for 48 hrs by Annexin V-FITC labeling based flow cytometry (reference value: 3.54%); format: functional
[28] = tested on: MV4-11; assay: Induction of apoptosis in human MV4-11 cells assessed as late apoptotic cells level at 1 nM incubated for 48 hrs by Annexin V-FITC labeling based flow cytometry (reference value: 6.61%); format: functional
[29] = tested on: MV4-11; assay: Induction of apoptosis in human MV4-11 cells assessed as necrotic cells level at 1 nM incubated for 48 hrs by Annexin V-FITC labeling based flow cytometry (reference value: 3.76%); format: functional
[30] = tested on: MV4-11; assay: Induction of apoptosis in human MV4-11 cells assessed as viable cells at 10 nM incubated for 48 hrs by Annexin V-FITC labeling based flow cytometry (reference value: 86.1%); format: functional; settings: MV4-11, 48 h, read-out: Activity
[31] = tested on: MV4-11; assay: Induction of apoptosis in human MV4-11 cells assessed as early apoptotic cells level at 10 nM incubated for 48 hrs by Annexin V-FITC labeling based flow cytometry (reference value: 3.54%); format: functional
[32] = tested on: MV4-11; assay: Induction of apoptosis in human MV4-11 cells assessed as late apoptotic cells level at 10 nM incubated for 48 hrs by Annexin V-FITC labeling based flow cytometry (reference value: 6.61%); format: functional
[33] = tested on: MV4-11; assay: Induction of apoptosis in human MV4-11 cells assessed as necrotic cells level at 10 nM incubated for 48 hrs by Annexin V-FITC labeling based flow cytometry (reference value: 3.76%); format: functional
[34] = tested on: MV4-11; assay: Induction of apoptosis in human MV4-11 cells assessed as viable cells at 100 nM incubated for 48 hrs by Annexin V-FITC labeling based flow cytometry (reference value: 86.1%); format: functional; settings: MV4-11, 48 h, read-out: Activity
[35] = tested on: MV4-11; assay: Induction of apoptosis in human MV4-11 cells assessed as early apoptotic cells level at 100 nM incubated for 48 hrs by Annexin V-FITC labeling based flow cytometry (reference value: 3.54%); format: functional
[36] = tested on: MV4-11; assay: Induction of apoptosis in human MV4-11 cells assessed as late apoptotic cells level at 100 nM incubated for 48 hrs by Annexin V-FITC labeling based flow cytometry (reference value: 6.61%); format: functional
[37] = tested on: MV4-11; assay: Induction of apoptosis in human MV4-11 cells assessed as necrotic cells level at 100 nM incubated for 48 hrs by Annexin V-FITC labeling based flow cytometry (reference value: 3.76%); format: functional
[38] = tested on: MV4-11; assay: Antitumor activity against FLT3-ITD bearing human MV4-11 cells xenografted in NOD-SCID mouse assessed as induction of complete tumor regression at 60 mg/kg/day, po; format: functional, organism-based
Summary of the method: (§4)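 MV4-11 cells in exponential growth were washed three times in serum-free medium, resuspended at 1 × 10⁸ cells/mL and injected subcutaneously into NOD-SCID mice aged 5–6 weeks. At 100–200 mm³, tumors were randomized into 4 groups of 6. Dosing was 10, 30 or 60 mg/kg/d, or vehicle (25% PEG400 plus 5% DMSO in water), by oral gavage once daily. Tumor volume was measured every 3 days, and body weight and toxicity signs were monitored.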

[39] = tested on: MV4-11; assay: Antitumor activity against FLT3-ITD bearing human MV4-11 cells xenografted in orally dosed NOD-SCID mouse assessed as tumor growth inhibition; format: functional, organism-based; summary of the method: as §4
[40] = tested on: MV4-11; assay: Antitumor activity against FLT3-ITD bearing human MV4-11 cells xenografted in NOD-SCID mouse assessed as tumor growth inhibition at 10 mg/kg/day, po; format: functional; settings: MV4-11, po, read-out: TGI; summary of the method: as §4
[41] = tested on: MV4-11; assay: Antitumor activity against FLT3-ITD bearing human MV4-11 cells xenografted in NOD-SCID mouse assessed as tumor growth inhibition at 30 mg/kg/day, po; format: functional; settings: MV4-11, po, read-out: TGI; summary of the method: as §4
[42] = tested on: Mus musculus; assay: Toxicity in FLT3-ITD bearing human MV4-11 cells xenografted NOD-SCID mouse assessed as induction of body weight loss at 10 to 60 mg/kg/day, po; format: organism-based; settings: in vivo; summary of the method: as §4
[43] = tested on: Mus musculus; assay: Toxicity in FLT3-ITD bearing human MV4-11 cells xenografted NOD-SCID mouse assessed as induction of toxicity signs at 10 to 60 mg/kg/day, po; format: organism-based; settings: in vivo; summary of the method: as §4
[44] = tested on: MV4-11; assay: Inhibition of cell proliferation of FLT3-ITD bearing human MV4-11 cells xenografted in NOD-SCID mouse assessed as reduction in Ki67-positive cells in tumor tissues at 60 mg/kg/day, po qd for 7 days by immunohistochemistry; format: functional, organism-based
Summary of the method: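 NOD-SCID mice bearing subcutaneous MV4-11 xenografts were dosed at 60 mg/kg/d by oral gavage, once daily. Tumors were harvested 7 days later. Proliferation was scored by Ki67 immunostaining and apoptosis by TUNEL staining.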

[45] = tested on: MV4-11; assay: Induction of apoptosis in FLT3-ITD bearing human MV4-11 cells xenografted in NOD-SCID mouse at 60 mg/kg/day, po qd for 7 days by TUNEL assay

solubility [1]: 7460 µg/mL (≈ 18.4 mM)
solubility [3]: 3150 µg/mL (≈ 7.77 mM)
solubility [4]: 304 µg/mL (≈ 0.749 mM)
solubility [5]: 36.6 µg/mL (≈ 0.0903 mM)
solubility [6]: 1.47 µg/mL (≈ 0.00363 mM)
AUC(0-t) at 24 h [7]: 14300 ng·h/mL
Cmax [8]: 3290 ng/mL
half-life [9]: 4.86 h
Vdss [10]: 14.12 L/kg
CL/F [11]: 33.5 mL/min/kg
IC50 [12]: 0.003 µM
IC50 [13]: > 20 µM
IC50 [14]: > 20 µM
IC50 [15]: 3.37 µM
IC50 [16]: > 20 µM
IC50 [17]: 5.61 µM
IC50 [18]: > 20 µM
IC50 [20]: > 20 µM
IC50 [21]: > 20 µM
IC50 [23]: > 20 µM
Compound: COc1ccn2cc(-c3ccc(NC(=O)Nc4cc(C(C)(C)C)on4)cc3)nc2c1
IC50 [2]: 0.00284 µM
IC50 [19]: > 20 µM
IC50 [22]: > 20 µM
Activity [24]: Non-toxic
Activity [25]: Dose-dependent effect
viability at 0.001 µM [26]: 78.7%
Activity [27]: 3.86%
Activity [28]: 12.1%
Activity [29]: 5.34%
viability at 0.01 µM [30]: 63.2%
Activity [31]: 7.42%
Activity [32]: 18.6%
Activity [33]: 10.8%
viability at 0.1 µM [34]: 54.8%
Activity [35]: 6.88%
Activity [36]: 23%
Activity [37]: 15.3%
Activity [38]: Active
TGI [39]: Dose-dependent effect
inhibition in vivo at 10 mg/kg/day [40]: 51%
inhibition in vivo at 30 mg/kg/day [41]: 87%
Activity [42]: Non-toxic
Activity [43]: Non-toxic
inhibition [44]: Active
Activity [45]: Active

Compound: CC(C)(C)c1cc(NC(=O)Nc2ccc(-c3cn4cc(I)ccc4n3)cc2)no1
IC50 [2]: 0.0985 µM

Compound: CC(C)(C)c1cc(NC(=O)Nc2ccc(-c3cn4cccc(C(F)(F)F)c4n3)cc2)no1
IC50 [2]: > 0.9 µM

solubility [1]: 6830 µg/mL (≈ 17.5 mM)
solubility [3]: 3340 µg/mL (≈ 8.58 mM)
Compound: Cc1ccn2cc(-c3ccc(NC(=O)Nc4cc(C(C)(C)C)on4)cc3)nc2c1
IC50 [2]: 0.00079 µM

From ChEMBL document CHEMBL3593173, “Discovery of novel N-(5-(tert-butyl)isoxazol-3-yl)-N'-phenylurea analogs as potent FLT3 inhibitors and evaluation of their activity against acute myeloid leukemia in vitro and in vivo” (Bioorg Med Chem, 2015)
